Experimental data from ChEMBL document CHEMBL4196230, “Design, Synthesis, and Blood-Brain Barrier Transport Study of Pyrilamine Derivatives as Histone Deacetylase Inhibitors” (ACS Med Chem Lett, 2018).
Active and inactive are the calls of the source. No cut-off for these calls is given here.

How the values were obtained:
[1] = Substrate activity at PYSOCA in human CMEC/D3 cells assessed as transporter-mediated drug uptake measured for 2 mins at 37degC in presence of L-carnitine; type: ADME, cell-based
[2] = Substrate activity at PYSOCA in human CMEC/D3 cells assessed as transporter-mediated drug uptake measured for 2 mins at 37degC in presence of diphenhydramine; type: ADME, cell-based
In short: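 Uptake by hCMEC/D3 cells was measured at various substrate concentrations, at 37 °C for 2 min, with or without diphenhydramine (100 µM). Data were analysed by Michaelis-Menten and Lineweaver-Burk plots using nonlinear least-squares regression (Eqs. 1 and 2). Mean ± S.E., n = 4.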

[3] = Substrate activity at PYSOCA in human CMEC/D3 cells assessed as transporter-mediated drug uptake measured for 2 mins at 37degC in presence of memantine; type: ADME, cell-based
[4] = target: T1, Histone deacetylase 7 (Homo sapiens) (UniProt Q8WUI4); test: Inhibition of recombinant human HDAC7 (518 to end residues) expressed in baculovirus infected insect cells at 30 uM using HDAC class 2a substrate measured after 30 mins by fluorescence assay relative to control
T1 sequence (whole entry): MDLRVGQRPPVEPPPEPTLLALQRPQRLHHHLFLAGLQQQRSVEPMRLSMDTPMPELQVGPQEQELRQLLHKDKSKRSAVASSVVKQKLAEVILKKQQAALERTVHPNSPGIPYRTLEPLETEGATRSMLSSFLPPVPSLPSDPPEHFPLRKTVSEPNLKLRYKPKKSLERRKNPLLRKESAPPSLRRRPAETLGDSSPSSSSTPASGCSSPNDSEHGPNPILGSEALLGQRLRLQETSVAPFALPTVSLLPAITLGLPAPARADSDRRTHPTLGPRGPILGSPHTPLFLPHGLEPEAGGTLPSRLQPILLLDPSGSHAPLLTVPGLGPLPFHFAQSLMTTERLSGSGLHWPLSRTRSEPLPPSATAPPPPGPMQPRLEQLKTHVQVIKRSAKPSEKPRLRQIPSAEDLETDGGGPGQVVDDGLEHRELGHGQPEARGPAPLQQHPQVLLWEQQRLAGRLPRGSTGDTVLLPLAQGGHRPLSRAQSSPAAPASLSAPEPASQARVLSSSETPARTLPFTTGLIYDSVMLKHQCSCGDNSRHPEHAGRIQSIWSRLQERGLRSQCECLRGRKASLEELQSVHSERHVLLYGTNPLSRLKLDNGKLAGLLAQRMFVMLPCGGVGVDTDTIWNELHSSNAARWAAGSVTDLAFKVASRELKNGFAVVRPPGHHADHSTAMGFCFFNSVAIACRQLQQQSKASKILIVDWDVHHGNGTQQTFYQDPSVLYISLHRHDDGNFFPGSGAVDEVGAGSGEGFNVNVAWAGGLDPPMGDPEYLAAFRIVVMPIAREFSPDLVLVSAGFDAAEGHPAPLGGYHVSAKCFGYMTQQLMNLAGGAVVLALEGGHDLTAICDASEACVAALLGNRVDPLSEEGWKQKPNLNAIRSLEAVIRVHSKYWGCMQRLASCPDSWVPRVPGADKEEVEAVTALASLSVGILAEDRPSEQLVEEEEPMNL

[5] = target: Histone deacetylase (Homo sapiens) (UniProt Q13547+O15379+Q9UBN7+Q92769+Q9UQL6+Q8WUI4+Q9BY41+Q96DB2+P56524+Q9UKV0+Q969S8); test: Time-dependent inhibition of HDAC in human HeLaS3 cells assessed as increase in histone H3K9 acetylation at 10 uM by immunoblot analysis; type: cell-based
[6] = Substrate activity at PYSOCA in human CMEC/D3 cells assessed as Vmax for transporter-mediated drug uptake assessed per mg protein measured for 2 mins at 37degC; type: ADME, cell-based
In short: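 Uptake by hCMEC/D3 cells measured over a range of concentrations at 37 °C for 2 min. Km and Vmax were obtained by fitting to Eq. 1. Mean ± S.E., n = 4.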

[7] = target: Histone deacetylase 9 (Homo sapiens) (UniProt Q9UKV0); test: Inhibition of recombinant human C-terminal His-tagged HDAC9 (604 to 1066 residues) expressed in baculovirus infected insect cells at 30 uM using HDAC class 2a substrate measured after 30 mins by fluorescence assay relative to control
[8] = target: T2, Polyamine deacetylase HDAC10 (Homo sapiens, UniProt Q969S8); test: Inhibition of human HDAC10 expressed in baculovirus infected Sf9 insect cells using HDAC substrate 3 measured after 30 mins by fluorescence assay
T2 sequence (Q969S8 whole entry): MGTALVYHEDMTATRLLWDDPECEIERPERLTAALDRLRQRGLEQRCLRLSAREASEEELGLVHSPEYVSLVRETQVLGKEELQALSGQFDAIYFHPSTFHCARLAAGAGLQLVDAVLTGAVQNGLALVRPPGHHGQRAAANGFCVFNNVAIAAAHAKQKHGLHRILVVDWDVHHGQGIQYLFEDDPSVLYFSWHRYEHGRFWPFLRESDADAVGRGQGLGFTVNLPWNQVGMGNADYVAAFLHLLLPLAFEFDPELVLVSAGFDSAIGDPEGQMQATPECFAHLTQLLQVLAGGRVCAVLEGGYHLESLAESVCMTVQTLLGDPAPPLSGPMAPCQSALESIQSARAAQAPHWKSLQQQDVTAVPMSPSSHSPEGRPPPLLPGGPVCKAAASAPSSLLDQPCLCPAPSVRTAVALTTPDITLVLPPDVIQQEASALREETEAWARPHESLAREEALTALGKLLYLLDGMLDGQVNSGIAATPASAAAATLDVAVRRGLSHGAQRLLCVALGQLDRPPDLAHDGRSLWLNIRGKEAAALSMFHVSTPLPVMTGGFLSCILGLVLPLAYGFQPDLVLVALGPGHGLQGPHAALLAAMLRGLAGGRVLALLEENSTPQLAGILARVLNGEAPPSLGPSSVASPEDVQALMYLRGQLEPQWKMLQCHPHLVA

Sequence of Histone deacetylase 9 (Homo sapiens) (Q9UKV0 whole entry, the tested form may be a part): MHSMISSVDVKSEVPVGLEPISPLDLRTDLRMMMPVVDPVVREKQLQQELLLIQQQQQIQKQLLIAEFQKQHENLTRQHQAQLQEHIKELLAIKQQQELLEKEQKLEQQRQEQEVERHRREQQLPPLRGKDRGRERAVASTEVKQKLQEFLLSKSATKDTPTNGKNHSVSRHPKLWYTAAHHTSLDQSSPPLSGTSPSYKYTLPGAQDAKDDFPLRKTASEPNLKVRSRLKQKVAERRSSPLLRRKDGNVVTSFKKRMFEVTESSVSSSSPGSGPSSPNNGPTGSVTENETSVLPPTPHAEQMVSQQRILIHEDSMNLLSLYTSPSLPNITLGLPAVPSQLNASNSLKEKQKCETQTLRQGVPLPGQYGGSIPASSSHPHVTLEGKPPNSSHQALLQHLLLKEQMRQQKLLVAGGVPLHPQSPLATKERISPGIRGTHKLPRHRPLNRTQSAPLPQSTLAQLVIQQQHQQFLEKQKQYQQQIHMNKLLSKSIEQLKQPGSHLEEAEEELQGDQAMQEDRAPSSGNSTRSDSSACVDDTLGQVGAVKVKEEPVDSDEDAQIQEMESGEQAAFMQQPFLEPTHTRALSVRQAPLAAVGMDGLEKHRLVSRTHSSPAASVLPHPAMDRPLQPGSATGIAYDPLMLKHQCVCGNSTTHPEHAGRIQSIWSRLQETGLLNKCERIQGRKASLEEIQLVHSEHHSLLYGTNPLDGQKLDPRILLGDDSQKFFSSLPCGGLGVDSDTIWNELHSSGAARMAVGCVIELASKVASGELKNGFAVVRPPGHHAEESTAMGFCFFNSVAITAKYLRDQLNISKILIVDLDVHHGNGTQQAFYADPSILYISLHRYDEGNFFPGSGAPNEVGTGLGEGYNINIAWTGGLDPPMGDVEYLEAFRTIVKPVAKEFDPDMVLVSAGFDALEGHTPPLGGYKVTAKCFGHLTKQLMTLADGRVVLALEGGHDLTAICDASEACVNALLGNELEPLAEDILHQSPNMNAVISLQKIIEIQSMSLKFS

Which Activity [1] does the source give for COc1ccc(CN(CCN(C)C)c2ccc(C(=O)Nc3ccccc3N)cn2)cc1 here?
Its Activity is “Active”.

And the Activity [2]?
Its Activity is “Not Active”.

And the Activity [3]?
Its Activity is “Not Active”.

And the inhibition [4]?
The inhibition was < 10%.

What about the TDI [5] of the same compound?
The TDI was “Active”.

And the Vmax [6]?
The Vmax was 5.17 nmol/min.

And the inhibition [7]?
Its inhibition is < 10%.

And the IC50 [8]?
The IC50 was 15.5 µM.
